CHRM5 PAM: human M5 muscarinic receptor positive allosteric modulators, primary screen, CHO-K1 cells, Fluo-8 calcium fluorescence. activation, % at 3 µM. 0.3% of 360,000 active. CHO-K1 hM5, ACh EC20 PAM; 0% = ACh EC20, 100% = ACh EC100. AID 624038, 2012;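 active = activation above the run cutoff, the mean activation of all test compounds plus 3 SD, cut at about 18% in these data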
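Replicates: One well per compound, no replicates | System: Human M5 receptor in CHO-K1 cells | Benchmarks: Low control EC20 acetylcholine (0%), high control EC100 acetylcholine (100%) | Probe or stimulus: Acetylcholine, EC20 level | Times: Fluo-8 loading 80 min at 37 °C plus 30 min room temperature | Signal: Intracellular calcium via Fluo-8 fluorescence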
M4 ag: human M4 muscarinic receptor agonists, primary screen, CHO-K1 cells, Fluo-8 calcium fluorescence; Muscarinic acetylcholine receptor M4 (Homo sapiens), P08173; 0.14% of 360,000 active; activation, % at 3 µM; CHO-K1 hM4/Gqi5; vehicle 0%, full acetylcholine response 100%; AID 624127, 2012;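 active = activation above the run mean over all test wells plus 3 SD, cut at about 32% in these data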;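 also: peak over basal fluorescence ratio per well then scaled between controls; 0% = DMSO wells and 100% = acetylcholine at EC100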
Target sequence (P08173 whole entry, looked up): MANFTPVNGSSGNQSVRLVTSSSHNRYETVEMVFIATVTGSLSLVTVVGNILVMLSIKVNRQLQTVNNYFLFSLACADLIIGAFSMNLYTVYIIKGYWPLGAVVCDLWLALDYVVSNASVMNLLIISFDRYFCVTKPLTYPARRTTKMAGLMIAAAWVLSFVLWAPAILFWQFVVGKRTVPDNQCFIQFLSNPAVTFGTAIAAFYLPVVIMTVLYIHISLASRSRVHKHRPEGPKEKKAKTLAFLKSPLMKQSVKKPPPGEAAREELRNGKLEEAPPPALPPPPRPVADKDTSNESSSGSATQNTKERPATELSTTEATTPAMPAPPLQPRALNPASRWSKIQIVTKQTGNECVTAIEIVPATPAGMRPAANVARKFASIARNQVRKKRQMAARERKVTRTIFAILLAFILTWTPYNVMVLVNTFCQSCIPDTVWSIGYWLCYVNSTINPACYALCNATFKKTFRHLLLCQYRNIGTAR
CHRM5 antagonist: human M5 muscarinic receptor antagonists, primary screen, CHO cells, Fluo-8 calcium fluorescence. Muscarinic acetylcholine receptor M5 (Homo sapiens), P08912. CHO-hM5 cells, ACh EC80. inhibition, % at 3 µM. 0.59% of 360,000 active;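 active = inhibition above a per-plate cutoff, the mean of that plate's test compounds plus 3 SD, cut at about 27% in these data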;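 also: 0% = acetylcholine EC80 with DMSO and 100% = DMSO without agonist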
M4 antag: human M4 muscarinic receptor antagonists, primary screen, CHO cells, Fluo-8 calcium fluorescence. Muscarinic acetylcholine receptor M4 (Homo sapiens), P08173. CHO-hM4 cells, ACh EC80. inhibition, % at 3 µM. 0.73% of 360,000 active;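 active = inhibition above its plate's cutoff, the mean inhibition of sample wells plus 3 SD, cut at about 27% in these data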;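 also: 0% = acetylcholine EC80 with DMSO and 100% = DMSO without agonist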
M4 PAM: human M4 muscarinic receptor positive allosteric modulators, primary screen, CHO-K1 cells, Fluo-8 calcium fluorescence | Muscarinic acetylcholine receptor M4 (Homo sapiens), P08173 | activation, % at 3 µM | CHO-K1 hM4/Gqi5, ACh EC20; 0% = ACh EC20, 100% = maximal ACh | 0.4% of 360,000 active | AID 624126, 2012;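 active = activation above its plate's cutoff, the mean activation of sample wells plus 3 SD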
CHRM5 agonist: human M5 muscarinic receptor agonists, primary screen, CHO-K1 cells, Fluo-8 calcium fluorescence | activation, % at 3 µM | Muscarinic acetylcholine receptor M5 (Homo sapiens), P08912 | 0.19% of 360,000 active | CHO-K1 hM5 cells; 0% DMSO wells, 100% maximal acetylcholine response;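 active = activation above the run's mean over test compounds plus 3 SD, cut at about 23% in these data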;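 also: signal is peak over basal fluorescence ratio across the kinetic read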
The depositor's hits bear a star. Hits are enriched below; roughly 1.8% of the tested compounds scored in any of these assays.

SMILES	CHRM5 PAM	M4 ag	CHRM5 antagonist	M4 antag	M4 PAM	CHRM5 agonist
COc1ccccc1C(=O)COC(=O)c1cc([N+](=O)[O-])ccc1N1CCOCC1	-7	4	10	-13	1	-4
CC(C)[C@@H]1CC[C@@H](C)C[C@H]1OC(=O)C[n+]1cc(-c2ccc(Cl)cc2)n2c1CCCCC2	-32	1	77*	42*	-51	-19
COCc1ccc(CN2CCCC(CCC(=O)NCc3ccc(C)o3)C2)o1 (centres undefined)	8	1	-7	-14	3	-1
COc1cccc(CN(C)C(=O)COc2cccc3c2OC(C)(C)C3)c1OC	-4	5	-4	-8	22*	2
O=C(CC(c1ccccc1O)N1CCCCC1)N1CCCCC1 (centres undefined)	-17	2	8	78*	-29	-7
C[C@@H]1NC(=O)N(CCCn2ccnc2)C1=O	0	0	4	-1	1	-2
Cc1c(Cl)cccc1NC(=O)CNC(=O)c1ccc(F)cc1	-8	2	8	21	-6	0
O=C(CSc1nnc2c(n1)[nH]c1ccccc12)OCc1ccccc1	2	1	1	-6	4	1
CCOc1cccc(/C=C(/C#N)c2nc3ccccc3[nH]2)c1OCC(=O)O	1	0	-13	-9	-6	4
COc1ccc(-c2nc(C(=O)O)cs2)cc1OC	26*	2	-15	-19	7	3
COc1cc(/C=N\NC(=O)CC(=O)NCCc2ccccc2)ccc1O	-5	1	-1	-8	-1	-2
NC(=O)c1nc(C(=O)N2CCCCC2)c2ccccc2n1	8	1	11	-5	6	3
C[C@H](NC(=O)c1nc[nH]c1C(=O)NCC(=O)OCc1ccccc1)c1ccccc1	-32	24	13	28*	-14	3
CCOc1nc(-c2ccccc2)ccc1-c1noc(COC)n1	18*	-1	-12	-3	17	-7
CCOC(=O)c1ccc(NC(=O)c2ncn3c2C(=O)N[C@H](C)C3)cc1	-4	0	-7	-23	17*	1
CC(C)(C)OC(=O)NCCCCCc1cn([C@@H](CO)C(=O)NCCCCCCCCCCC(=O)N2CCN(C(=O)OC(C)(C)C)CC2)nn1	-40	34*	38*	69*	-17	1
O=C(C(Cl)Cl)N1CC2CCC(CC2)C1	18*	0	-9	-4	2	-9
Cc1cc(C(=O)N2CCN(c3ccc([N+](=O)[O-])cc3)CC2)c(C)o1	-13	6	9	-8	-2	2
CCCOc1ccc(CNC(=S)Nc2ccccc2)cc1Cl	-11	10	12	-4	-12	1
CCCCn1c(C)cc(C)c(S(=O)(=O)c2ccccc2C)c1=O	1	-1	2	-5	-1	-12
CCCCCCN[C@H]1CCC2C3CC=C4C[C@@H](O)CC[C@]4(C)C3CC[C@@]21C (some centres undefined)	-18	12	12	37*	-12	-10
CCCCN1C(=O)C(CC(=O)NCc2cccc3ccccc23)CC(C(=O)N2CCOCC2)=C1C (centres undefined)	-2	2	8	-2	0	-1
COc1ccc(CN(C)Cc2c(O)ccc3cc(Br)ccc23)cc1OC	23*	5	-10	-24	4	1
Clc1ccc(OCc2nc(-c3ccccn3)no2)c(Br)c1	-9	0	1	-12	-8	-1
COc1ccc(CSCCc2n[nH]c(=S)n2-c2ccccc2)cc1	-1	4	4	48*	-26	0
COc1ccc(C2(C)NC(=O)N(CC(=O)Nc3cccnc3Cl)C2=O)cc1 (centres undefined)	-4	2	4	4	-2	10
CCCC(=O)N1CCC1(C)C(=O)Nc1ccc2scnc2c1 (centres undefined)	-1	1	7	6	2	1
